Published values gathered from unrelated publications.

For `N.N.[Cl][Pt][Cl]`, the IC50 was 1.05 µM (NALM-6; cell growth or viability, ATP luminescence; 72 h).
The IC50 of `COc1ncncc1-c1cn([C@@H]2O[C@](F)(CO[P@@](=O)(N[C@@H](C)C(=O)OC(C)C)Oc3ccccc3)[C@@H](O)[C@H]2O)cn1` is reported as over 100 µM (Severe acute respiratory syndrome coronavirus 2; viral replication, inhibitor; A549-ACE2; 24 h).
The IC50 of `Cc1c(O)cccc1C(=O)N[C@@H](CSc1ccccc1)[C@H](O)CN1C[C@H]2CCCC[C@H]2C[C@H]1C(=O)NC(C)(C)C` is reported as 4.05 µM (Severe acute respiratory syndrome coronavirus 2; viral replication, inhibitor; Calu-3; replicon).
For `CCOC(=O)C1=C(CN2CCOCC2)NC(c2nccs2)=NC1c1ccc(F)cc1Br` (centres unmarked), the EC50 was 0.04 µM (Hepatitis B virus; viral replication, inhibitor, qPCR; HepDES19; 72 h).
The IC50 of `O=[N+]([O-])NC(=S)NN=Cc1ccc(Br)cc1` is reported as 1140 µM (Leishmania tropica; parasite growth; J774.A1; 72 h, intracellular, amastigote).
`COc1cnc(OC)n2nc(NS(=O)(=O)c3c(OCC(F)F)cccc3C(F)(F)F)nc12` gave an inhibition of 0% (L02; cell growth or viability, CCK-8; 0.78 µM, 72 h).
The IC50 of `O=c1[nH]c2ccccc2n1C1CCN(CCCC(c2ccc(F)cc2)c2ccc(F)cc2)CC1` is reported as 2.14 µM (Severe acute respiratory syndrome coronavirus 2; viral replication, inhibitor; Caco-2; replicon).
`Nc1ncncc1-c1cn([C@@H]2O[C@](F)(CO)[C@@H](O)[C@H]2O)cn1` gave an IC50 of over 100 µM (Severe acute respiratory syndrome coronavirus 2; viral replication, inhibitor; A549-ACE2; 24 h).
With `Cc1ccc(C=NNC(=S)N[N+](=O)[O-])cc1` the IC50 was 331 µM (Leishmania tropica; parasite growth; J774.A1; 72 h, intracellular, amastigote).
For `CC1=NN(c2ccc(C)c(C)c2)C(=O)/C1=N\Nc1cccc(-c2cccc(C(=O)O)c2)c1O`, the IC50 was 4.55 µM (Severe acute respiratory syndrome coronavirus 2; viral replication, inhibitor; Calu-3; replicon).
`COc1ncc(-c2cn([C@@H]3O[C@](F)(CO)[C@@H](O)[C@H]3O)cn2)c(OC)n1` has an IC50 of over 100 µM (Severe acute respiratory syndrome coronavirus 2; viral replication, inhibitor; A549-ACE2; 24 h).
With `Cc1ccc(NC(=O)C2(c3ccc4c(c3)OC(F)(F)O4)CC2)nc1-c1cccc(C(=O)O)c1` the IC50 was 0.458 µM (Severe acute respiratory syndrome coronavirus 2; viral replication, inhibitor; Calu-3; replicon).
For `COc1ccc(C=NNC(=S)N[N+](=O)[O-])cc1OC`, the IC50 was 865 µM (Leishmania tropica; parasite growth, MTT; 72 h, promastigote).
For `COc1ncncc1-c1cn([C@@H]2O[C@](F)(CO[P@@](=O)(N[C@@H](C)C(=O)OC(C)C)Oc3ccccc3)[C@@H](OC(=O)C(C)C)[C@H]2OC(=O)C(C)C)cn1`, the IC50 was 25.5 µM (Severe acute respiratory syndrome coronavirus 2; viral replication, inhibitor; A549-ACE2; 24 h).
